How the values were obtained:
[1] = Cmax in nude rat xenografted with human Calu6 cells harboring KRAS Q61K mutant at 75 mg/kg, po administered daily for 18 days starting from day 13 post tumor implantation and measured on day 31; format: ADME, organism-based; set-up: dose 75 mg/kg, route oral; conditions: in vivo
How it was run: (§1)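 Nude rats carrying Calu-6 (KRAS Q61K) NSCLC xenografts were dosed p.o. once daily at 15, 35, 75 or 150 mg/kg from day 13 to day 31 after implant. Plasma was collected after the last dose and drug concentration was measured. AUC and Cmax were calculated per dose on day 31.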

[2] = Toxicity in human Calu6 cells harboring KRAS Q61K mutant xenografted nude rat assessed as mortality at 15 to 150 mg/kg, po administered daily for 18 days starting from day 13 post tumor implantation and measured during compound dosing; format: organism-based; conditions: in vivo, 432 h
How it was run: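 Nude rats bearing Calu-6 (KRAS Q61K) NSCLC xenografts were dosed orally once daily with vehicle or 15, 35, 75 or 150 mg/kg. Dosing ran from day 13 post-implant to day 31. Rats were monitored for mortality and signs of toxicity over the treatment period, alongside body weight.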

[3] = target: T1, Serine/threonine-protein kinase B-raf (Homo sapiens, UniProt P15056); test: Binding affinity to wild-type human partial length BRAF (S429 to E741 residues) expressed in mammalian expression system at 1 uM by Kinomescan method relative to control
T1 sequence (P15056 whole entry, the tested form may be a part): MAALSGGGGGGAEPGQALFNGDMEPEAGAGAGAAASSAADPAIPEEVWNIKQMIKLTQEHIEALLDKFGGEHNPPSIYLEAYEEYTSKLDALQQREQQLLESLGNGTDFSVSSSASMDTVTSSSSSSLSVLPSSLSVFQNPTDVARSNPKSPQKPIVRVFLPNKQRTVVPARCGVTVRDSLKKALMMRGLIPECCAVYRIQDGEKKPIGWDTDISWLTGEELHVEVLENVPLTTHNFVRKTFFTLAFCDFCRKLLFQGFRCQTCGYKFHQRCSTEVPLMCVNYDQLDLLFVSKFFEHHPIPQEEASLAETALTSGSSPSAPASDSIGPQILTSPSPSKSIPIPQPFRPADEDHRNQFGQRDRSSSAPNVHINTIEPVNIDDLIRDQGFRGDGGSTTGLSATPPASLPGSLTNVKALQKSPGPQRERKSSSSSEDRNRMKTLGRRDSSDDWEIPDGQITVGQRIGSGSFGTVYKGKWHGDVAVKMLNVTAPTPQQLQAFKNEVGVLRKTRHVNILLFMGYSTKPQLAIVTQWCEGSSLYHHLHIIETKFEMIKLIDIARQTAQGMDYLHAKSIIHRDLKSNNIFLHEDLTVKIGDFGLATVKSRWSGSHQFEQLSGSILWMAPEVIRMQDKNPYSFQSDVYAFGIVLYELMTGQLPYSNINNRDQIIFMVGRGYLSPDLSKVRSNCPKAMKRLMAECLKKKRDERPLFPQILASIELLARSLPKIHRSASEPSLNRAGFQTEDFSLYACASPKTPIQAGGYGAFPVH

[4] = target: T2, RAF proto-oncogene serine/threonine-protein kinase (Homo sapiens, UniProt P04049); test: Binding affinity to wild-type human partial length CRAF (I330 to T640 residues) expressed in bacterial expression system at 1 uM by Kinomescan method relative to control
T2 sequence (P04049 whole entry, the tested form may be a part): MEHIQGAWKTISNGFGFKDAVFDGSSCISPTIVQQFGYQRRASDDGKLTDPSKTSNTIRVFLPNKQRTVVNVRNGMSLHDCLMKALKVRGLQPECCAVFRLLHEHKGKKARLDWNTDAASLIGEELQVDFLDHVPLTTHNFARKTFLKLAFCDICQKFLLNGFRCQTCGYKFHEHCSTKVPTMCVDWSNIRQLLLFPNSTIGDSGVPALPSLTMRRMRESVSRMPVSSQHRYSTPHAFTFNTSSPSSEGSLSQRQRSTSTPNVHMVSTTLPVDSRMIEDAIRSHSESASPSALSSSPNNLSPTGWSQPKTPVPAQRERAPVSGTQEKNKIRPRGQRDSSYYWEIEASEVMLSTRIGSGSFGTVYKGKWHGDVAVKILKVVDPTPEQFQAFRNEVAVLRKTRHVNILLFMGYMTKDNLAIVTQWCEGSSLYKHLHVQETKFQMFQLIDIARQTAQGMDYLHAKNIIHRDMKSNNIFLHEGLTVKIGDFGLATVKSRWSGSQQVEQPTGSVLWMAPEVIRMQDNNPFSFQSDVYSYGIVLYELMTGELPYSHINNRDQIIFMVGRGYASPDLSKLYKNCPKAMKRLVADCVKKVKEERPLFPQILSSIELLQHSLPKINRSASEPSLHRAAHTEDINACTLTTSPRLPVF

[5] = tested on: Serine/threonine-protein kinase B-raf (Homo sapiens), P15056 [V600E]; test: Binding affinity to human partial length BRAF V600E mutant (S429 to E741 residues) expressed in mammalian expression system at 1 uM by Kinomescan method relative to control
Chain of Serine/threonine-protein kinase B-raf (Homo sapiens), P15056 [V600E] (P15056 whole entry V600E, the tested form may be a part): as the sequence (P15056 whole entry, the tested form may be a part) above, with V600E counted along it

[6] = target: T3, Discoidin domain-containing receptor 2 (Homo sapiens) (UniProt Q16832); test: Binding affinity to wild-type human partial length DDR2 (V555 to E855 residues) expressed in mammalian expression system at 1 uM by Kinomescan method relative to control
T3 sequence (whole entry): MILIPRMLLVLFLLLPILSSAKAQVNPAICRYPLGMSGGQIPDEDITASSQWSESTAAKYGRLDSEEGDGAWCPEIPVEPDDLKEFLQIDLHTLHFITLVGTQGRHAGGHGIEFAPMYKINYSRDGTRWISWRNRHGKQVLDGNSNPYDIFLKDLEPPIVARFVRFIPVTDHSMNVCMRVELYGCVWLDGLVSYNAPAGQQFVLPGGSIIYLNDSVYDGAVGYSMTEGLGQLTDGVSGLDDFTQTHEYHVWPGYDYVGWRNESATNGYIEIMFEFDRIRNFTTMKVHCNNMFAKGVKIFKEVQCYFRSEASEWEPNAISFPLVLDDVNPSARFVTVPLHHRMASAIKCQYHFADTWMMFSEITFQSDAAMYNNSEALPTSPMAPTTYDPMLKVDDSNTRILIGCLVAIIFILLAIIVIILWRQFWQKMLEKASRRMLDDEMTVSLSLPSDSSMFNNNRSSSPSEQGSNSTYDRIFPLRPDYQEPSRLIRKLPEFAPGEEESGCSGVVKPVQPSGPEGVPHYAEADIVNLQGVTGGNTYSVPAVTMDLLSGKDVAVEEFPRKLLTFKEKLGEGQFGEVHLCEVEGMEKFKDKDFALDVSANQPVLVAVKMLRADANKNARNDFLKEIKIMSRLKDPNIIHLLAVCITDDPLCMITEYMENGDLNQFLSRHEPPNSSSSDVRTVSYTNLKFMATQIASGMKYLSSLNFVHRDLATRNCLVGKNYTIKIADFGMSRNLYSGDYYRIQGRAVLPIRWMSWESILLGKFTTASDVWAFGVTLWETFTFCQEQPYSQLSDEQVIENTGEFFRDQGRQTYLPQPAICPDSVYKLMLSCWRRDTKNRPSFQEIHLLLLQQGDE
How it was run: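 KINOMEscan competition binding panel of about 456 kinases, compound tested at 1 μM. Activity is given as % of control = [(test signal − positive control signal)/(negative control signal − positive control signal)] × 100.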

[7] = Time of last measurable concentration in nude rat xenografted with human Calu6 cells harboring KRAS Q61K mutant at 150 mg/kg, po administered daily for 18 days starting from day 13 post tumor implantation and measured on day 31; format: ADME, organism-based; conditions: in vivo, 432 h
How it was run: (§2)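 Calu-6 xenograft nude rats were dosed orally once daily at 15, 35, 75 or 150 mg/kg from day 13 after implantation to day 31. Plasma was collected after the last dose on day 31, drug concentrations were measured, and PK parameters including AUC were calculated for each dose.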

[8] = Stability of the compound in human plasma assessed as parent compound remaining measured after 3 hrs; format: ADME, cell-free; conditions: read-out: Stability
How it was run: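 Compound incubated in human plasma for 3 h; stability expressed as percent remaining intact.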

[9] = target: T2, RAF proto-oncogene serine/threonine-protein kinase; test: Binding affinity to wild-type human partial length CRAF (I330 to T640 residues) expressed in bacterial expression system by Kinomescan method
[10] = Tmax in nude rat xenografted with human Calu6 cells harboring KRAS Q61K mutant at 15 mg/kg, po administered daily for 18 days starting from day 13 post tumor implantation and measured on day 31; format: ADME, organism-based; conditions: in vivo; how it was run: as §2
[11] = tested on: Calu-6; test: Antitumor activity against human Calu6 cells harboring KRAS Q61K mutant xenografted in nude rat assessed as tumor growth at 15 mg/kg, po administered daily for 18 days starting from day 13 post tumor implantation and measured on day 31 relative to control; format: functional
How it was run: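 Nude rats bearing Calu-6 (KRAS Q61K) human NSCLC xenografts received vehicle or drug p.o. daily at 15, 35, 75 or 150 mg/kg. Dosing began 13 days after tumor implantation and ran to day 31, i.e. 18 days of treatment. Tumor volumes were read out as %T/C or % regression versus vehicle on day 31. Body weight was also tracked.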

[12] = target: T1, Serine/threonine-protein kinase B-raf; test: Binding affinity to wild-type human partial length BRAF (S429 to E741 residues) expressed in mammalian expression system by Kinomescan method
[13] = Volume of distribution at steady state in rat at 2 mg/kg, iv or 4 mg/kg, po; format: ADME, organism-based; conditions: in vivo, read-out: Vdss
[14] = AUC (0 to 24 hrs) in nude rat xenografted with human Calu6 cells harboring KRAS Q61K mutant at 15 mg/kg, po administered daily for 18 days starting from day 13 post tumor implantation and measured on day 31; format: ADME, organism-based; set-up: dose 15 mg/kg, time < 24 hr, route oral; conditions: in vivo; how it was run: as §1

## Cc1ccc(NC(=O)c2ccnc(C(F)(F)F)c2)cc1-c1cc(OCCO)nc(N2CCOCC2)c1 [NAPORAFENIB]
[1]
  Cmax: 8.68 µM
[2]
  Activity: Non-Toxic
[3]
  Activity: > 98%
[4]
  Activity: > 98%
[5]
  Activity: > 98%
[6]
  Activity: 84%
[7]
  Tlast: 24 h
[8]
  remaining at 3 h: > 90%
[9]
  Kd: 3.6 nM
[10]
  Tmax: 3 h
[11]
  T/C: 29%
[12]
  Kd: 1.3 nM
[13]
  Vd: 5.4 L/kg
[14]
  AUC at 24 h: 7.91 µM·h

From ChEMBL document CHEMBL4342410, “Design and Discovery of N-(3-(2-(2-Hydroxyethoxy)-6-morpholinopyridin-4-yl)-4-methylphenyl)-2-(trifluoromethyl)isonicotinamide, a Selective, Efficacious, and Well-Tolerated RAF Inhibitor Targeting RAS Mutant Cancers: The Path to the Clinic” (J Med Chem, 2020)
